Measurements: ChEMBL document CHEMBL1135530, “Selective alpha4beta7 integrin antagonists and their potential as antiinflammatory agents” (J Med Chem, 2002)
Peptide text beside a SMILES is read from it.

Assays:
[1] = Selectivity is the ratio of inhibitory concentrations at alpha4-beta1 integrin to alpha4-beta7 integrin
Integrin alpha-4/beta-1 = Integrin alpha-4/beta-1 (Homo sapiens, UniProt P05556+P13612); experiment: Inhibitory concentration affording 50% inhibition of alpha4-beta1 integrin binding to VCAM-1, using ELISA assay.; type: protein-complex assay
Integrin alpha-4/beta-1, sequence (P05556 whole entry, one chain of several, the tested form may be a part): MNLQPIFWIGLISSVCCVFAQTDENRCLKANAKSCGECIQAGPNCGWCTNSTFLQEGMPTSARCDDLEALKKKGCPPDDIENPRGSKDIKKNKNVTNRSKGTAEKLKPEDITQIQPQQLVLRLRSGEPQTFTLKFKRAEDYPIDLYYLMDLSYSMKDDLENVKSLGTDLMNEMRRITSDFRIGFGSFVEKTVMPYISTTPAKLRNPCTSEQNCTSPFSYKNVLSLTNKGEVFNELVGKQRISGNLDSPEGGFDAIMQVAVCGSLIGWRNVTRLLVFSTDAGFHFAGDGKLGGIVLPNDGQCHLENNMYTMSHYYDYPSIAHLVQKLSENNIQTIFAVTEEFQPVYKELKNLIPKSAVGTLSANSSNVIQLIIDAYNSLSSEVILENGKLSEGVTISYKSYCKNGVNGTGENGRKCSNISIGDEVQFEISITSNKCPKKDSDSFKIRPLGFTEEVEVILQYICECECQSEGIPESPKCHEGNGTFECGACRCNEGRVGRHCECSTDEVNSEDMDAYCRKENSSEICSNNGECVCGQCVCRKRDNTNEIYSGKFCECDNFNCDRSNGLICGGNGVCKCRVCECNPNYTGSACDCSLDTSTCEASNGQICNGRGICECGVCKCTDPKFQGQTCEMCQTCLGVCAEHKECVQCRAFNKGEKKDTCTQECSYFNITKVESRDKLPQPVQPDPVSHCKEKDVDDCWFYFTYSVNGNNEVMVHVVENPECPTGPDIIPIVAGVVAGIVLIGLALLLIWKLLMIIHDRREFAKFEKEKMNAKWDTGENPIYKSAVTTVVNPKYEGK
How it was run: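 α4β1 extracted from Ramos cell membranes (lectin chromatography, gel filtration in 1% octylglucoside), with 1 mM MnCl2 throughout. Wells coated with 4 µg/mL recombinant soluble human VCAM-1 (5 N-terminal Ig domains, from CHO cells) and blocked with 1% BSA. Inhibitor and receptor 2 h at 37 °C in Tris pH 7.4. Bound receptor detected with anti-β1 mAb 2D4.6, then HRP anti-mouse and TMB at 450 nm. IC50 at half-maximal absorbance.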

Integrin alpha-4/beta-7 = biological target: T1, Integrin alpha-4/beta-7 (Homo sapiens, UniProt P13612+P26010); experiment: Ability to block the alpha4-beta7 integrin-MAdCAM-1 binding interaction using a protein ELISA format; type: protein-complex assay
T1 sequence (P13612 whole entry): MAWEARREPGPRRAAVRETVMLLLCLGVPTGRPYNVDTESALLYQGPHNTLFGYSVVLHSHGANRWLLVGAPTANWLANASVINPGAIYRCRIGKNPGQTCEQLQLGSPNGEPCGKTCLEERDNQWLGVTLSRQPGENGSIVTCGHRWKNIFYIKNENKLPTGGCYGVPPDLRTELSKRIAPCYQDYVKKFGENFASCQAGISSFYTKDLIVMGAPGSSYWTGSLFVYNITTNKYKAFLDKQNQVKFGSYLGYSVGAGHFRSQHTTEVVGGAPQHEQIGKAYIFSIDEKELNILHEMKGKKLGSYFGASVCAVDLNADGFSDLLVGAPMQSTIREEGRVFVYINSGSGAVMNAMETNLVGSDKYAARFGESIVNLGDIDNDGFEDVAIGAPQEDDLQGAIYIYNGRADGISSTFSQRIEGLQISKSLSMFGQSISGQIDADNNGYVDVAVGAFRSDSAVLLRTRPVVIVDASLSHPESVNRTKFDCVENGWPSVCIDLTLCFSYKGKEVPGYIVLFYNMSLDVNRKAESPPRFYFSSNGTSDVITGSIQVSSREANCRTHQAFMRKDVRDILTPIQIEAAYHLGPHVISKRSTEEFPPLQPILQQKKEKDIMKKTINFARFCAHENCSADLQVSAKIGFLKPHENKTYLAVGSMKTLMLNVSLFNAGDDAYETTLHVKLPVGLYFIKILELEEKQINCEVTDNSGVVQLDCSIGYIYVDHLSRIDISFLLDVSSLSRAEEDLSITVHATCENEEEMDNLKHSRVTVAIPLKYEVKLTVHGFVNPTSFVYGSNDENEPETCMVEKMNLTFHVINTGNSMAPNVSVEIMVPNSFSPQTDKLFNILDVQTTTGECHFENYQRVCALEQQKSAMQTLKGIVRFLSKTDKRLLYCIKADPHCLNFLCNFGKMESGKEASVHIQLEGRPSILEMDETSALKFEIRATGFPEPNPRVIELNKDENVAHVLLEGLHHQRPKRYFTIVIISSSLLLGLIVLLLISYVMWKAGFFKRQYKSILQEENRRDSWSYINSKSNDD
T1 sequence (P26010 whole entry): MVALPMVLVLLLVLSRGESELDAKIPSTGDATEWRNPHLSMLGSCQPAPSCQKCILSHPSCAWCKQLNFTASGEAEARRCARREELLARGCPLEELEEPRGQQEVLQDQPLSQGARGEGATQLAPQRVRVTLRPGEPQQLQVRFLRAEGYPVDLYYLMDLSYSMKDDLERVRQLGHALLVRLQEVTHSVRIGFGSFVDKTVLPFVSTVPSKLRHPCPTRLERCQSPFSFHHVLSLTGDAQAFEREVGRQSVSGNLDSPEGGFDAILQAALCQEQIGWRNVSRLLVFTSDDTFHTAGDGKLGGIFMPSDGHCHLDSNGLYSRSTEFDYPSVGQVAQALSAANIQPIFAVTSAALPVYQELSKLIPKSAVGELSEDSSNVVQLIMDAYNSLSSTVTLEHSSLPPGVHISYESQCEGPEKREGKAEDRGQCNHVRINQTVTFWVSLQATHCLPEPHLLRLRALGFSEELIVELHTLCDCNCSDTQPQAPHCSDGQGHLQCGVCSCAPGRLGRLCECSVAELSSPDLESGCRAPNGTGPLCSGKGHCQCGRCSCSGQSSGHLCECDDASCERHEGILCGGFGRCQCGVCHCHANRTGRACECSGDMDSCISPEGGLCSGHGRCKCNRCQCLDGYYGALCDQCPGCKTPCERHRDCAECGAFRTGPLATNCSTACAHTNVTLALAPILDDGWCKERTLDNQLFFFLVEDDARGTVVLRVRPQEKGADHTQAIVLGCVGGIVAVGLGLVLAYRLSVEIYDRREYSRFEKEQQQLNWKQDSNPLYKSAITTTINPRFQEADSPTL
How it was run: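 Plates coated overnight at 4 °C with anti-human α4 antibody 9F10 (2 µg/mL), blocked in Tris pH 7.5 buffer with 1 mM MnCl2, Tween-20 and 0.5% BSA, then loaded with α4β7 purified from transfected JY cells (2 µg/mL). Compounds (1 nM–200 µM final, triplicate) plus MAdCAM-1-Ig-HRP (1 µg/mL), 2 h room temperature. TMB read at 450 nm; IC50 at half-maximal absorbance.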

SMILES	Ratio [1]	IC50 (Integrin alpha-4/beta-1)	IC50 (Integrin alpha-4/beta-7)
CC(C)C[C@H]1NC(=O)[C@H]([C@@H](C)O)NC(=O)[C@@H](CC(=O)O)NC(=O)[C@H](CO)NC(=O)[C@@H](Cc2ccc(O)cc2)NC(=O)[C@H](N)CSSC[C@H](C(N)=O)NC1=O	0.07	–	–
CC(C)C[C@H]1NC(=O)[C@H]([C@@H](C)O)NC(=O)[C@@H](CC(=O)O)NC(=O)[C@H]([C@@H](C)O)NC(=O)[C@@H](CCCN=C(N)N)NC(=O)[C@H](N)CSSC[C@H](C(N)=O)NC1=O	3.5	–	–
CC(C)C[C@H]1NC(=O)[C@H]([C@@H](C)O)NC(=O)[C@@H](CCC(=O)O)NC(=O)[C@H](CO)NC(=O)[C@@H](CCCN=C(N)N)NC(=O)[C@H](N)CSSC[C@H](C(N)=O)NC1=O	0.1	–	–
CC(C)C[C@H]1NC(=O)[C@H]([C@@H](C)O)NC(=O)[C@@H](CC(=O)O)NC(=O)[C@H](CO)NC(=O)[C@@H](CCCCN)NC(=O)[C@H](N)CSSC[C@H](C(N)=O)NC1=O	6	–	–
CC(C)C[C@H]1NC(=O)[C@H]([C@@H](C)O)NC(=O)[C@@H](CC(=O)O)NC(=O)[C@H](CO)NC(=O)[C@@H](Cc2ccccc2)NC(=O)[C@H](N)CSSC[C@H](C(N)=O)NC1=O	0.09	–	–
CC[C@H](C)[C@@H]1NC(=O)[C@@H](CCCN=C(N)N)NC(=O)[C@H](N)CSSC[C@H](C(N)=O)NC(=O)[C@@H](CC(C)C)NC(=O)[C@H]([C@@H](C)O)NC(=O)[C@@H](CC(=O)O)NC1=O	0.06	–	–
CC(C)C[C@H]1NC(=O)[C@H]([C@@H](C)O)NC(=O)[C@@H](CC(=O)O)NC(=O)[C@H](CO)NC(=O)[C@@H](CCCN=C(N)N)NC(=O)[C@H](N)CSSC[C@H](C(=O)O)NC1=O	3.1	–	–
CC[C@H](C)[C@@H]1NC(=O)[C@H](CCCN=C(N)N)NC(=O)[C@@H](N)CSSC[C@@H](C(N)=O)NC(=O)[C@H](CC(C)C)NC(=O)[C@H]([C@@H](C)O)NC(=O)[C@H](CC(=O)O)NC1=O	–	1200 nM	20000 nM
C[C@@H](O)[C@@H]1NC(=O)[C@@H](CC(=O)O)NC(=O)[C@H](CO)NC(=O)[C@@H](CCCN=C(N)N)NC(=O)[C@H](N)CSSC[C@H](C(N)=O)NC(=O)CNC1=O	> 9	–	–
CSCC[C@H](N)C(=O)N[C@@H](CC(=O)O)C(=O)N[C@H]1CSSC[C@@H](C(=O)NCC(N)=O)NC(=O)[C@H](CC(C)C)NC(=O)[C@H]([C@@H](C)O)NC(=O)[C@H](CC(=O)O)NC(=O)[C@H](CO)NC(=O)[C@H](CCCN=C(N)N)NC1=O (HELM PEPTIDE1{M.D.C.R.S.D.T.L.C.G.[am]}$PEPTIDE1,PEPTIDE1,3:R3-9:R3$$$V2.0)	–	8800 nM	340 nM
CC(C)C[C@@H]1NC(=O)[C@H]([C@@H](C)O)NC(=O)[C@H](CC(=O)O)NC(=O)[C@H](CO)NC(=O)[C@H](CCCNC(=N)N)NC(=O)[C@@H](NC(=O)[C@@H](N)CC(=O)O)CSSC[C@@H](C(N)=O)NC1=O (HELM PEPTIDE1{D.C.R.S.D.T.L.C.[am]}$PEPTIDE1,PEPTIDE1,2:R3-8:R3$$$V2.0)	–	8600 nM	520 nM
CC(C)C[C@H]1NC(=O)[C@H]([C@@H](C)O)NC(=O)[C@@H](CC(=O)O)NC(=O)[C@H](CO)NC(=O)[C@@H](CCCN=C(N)N)NC(=O)[C@H](N)CSSC[C@H](C(N)=O)NC1=O	35	–	–
CC(C)C[C@@H]1NC(=O)[C@H]([C@@H](C)O)NC(=O)[C@H](CC(=O)O)NC(=O)[C@H](CO)NC(=O)[C@H](Cc2c[nH]c3ccccc23)NC(=O)[C@@H](N)CSSC[C@@H](C(N)=O)NC1=O	–	160 nM	430 nM
CC(C)C[C@H]1NC(=O)[C@H]([C@@H](C)O)NC(=O)[C@@H](CC(=O)O)NC(=O)[C@H](CO)NC(=O)[C@@H](Cc2c[nH]c3ccccc23)NC(=O)[C@H](N)CSSC[C@H](C(N)=O)NC1=O	0.37	–	–
CC(C)C[C@H]1NC(=O)[C@H]([C@@H](C)O)NC(=O)[C@@H](CC(N)=O)NC(=O)[C@H](CO)NC(=O)[C@@H](CCCN=C(N)N)NC(=O)[C@H](N)CSSC[C@H](C(N)=O)NC1=O	0.5	–	–
CC(C)C[C@@H]1NC(=O)[C@H]([C@@H](C)O)NC(=O)[C@H](CC(=O)O)NC(=O)[C@H](CO)NC(=O)[C@H](CCCN=C(N)N)NC(=O)[C@@H](NC(=O)[C@@H](N)CC(=O)O)CSSC[C@@H](C(=O)NCC(=O)N[C@@H](CCC(=O)O)C(N)=O)NC1=O (HELM PEPTIDE1{D.C.R.S.D.T.L.C.G.E.[am]}$PEPTIDE1,PEPTIDE1,2:R3-8:R3$$$V2.0)	–	8300 nM	260 nM
CC(C)[C@H]1NC(=O)[C@H]([C@@H](C)O)NC(=O)[C@@H](CC(=O)O)NC(=O)[C@H](CO)NC(=O)[C@@H](CCCN=C(N)N)NC(=O)[C@H](N)CSSC[C@H](C(N)=O)NC1=O	13.1	–	–
CC(C)C[C@@H]1NC(=O)[C@H](CO)NC(=O)[C@H](CC(=O)O)NC(=O)[C@H](CO)NC(=O)[C@H](CCCNC(=N)N)NC(=O)[C@@H](N)CSSC[C@@H](C(N)=O)NC1=O	–	14000 nM	290 nM
CC(C)C[C@@H]1NC(=O)[C@H]([C@@H](C)O)NC(=O)[C@H](CC(=O)O)NC(=O)[C@H](CO)NC(=O)[C@H](CCCCN)NC(=O)[C@@H](N)CSSC[C@@H](C(N)=O)NC1=O	–	1500 nM	250 nM
CC(C)C[C@@H]1NC(=O)[C@H]([C@@H](C)O)NC(=O)[C@H](CCC(=O)O)NC(=O)[C@H](CO)NC(=O)[C@H](CCCN=C(N)N)NC(=O)[C@@H](N)CSSC[C@@H](C(N)=O)NC1=O	–	3000 nM	30000 nM
CC(C)C[C@@H]1NC(=O)[C@H]([C@@H](C)O)NC(=O)[C@H](CCC(N)=O)NC(=O)[C@H](CO)NC(=O)[C@H](CCCNC(=N)N)NC(=O)[C@@H](N)CSSC[C@@H](C(N)=O)NC1=O (HELM PEPTIDE1{C.R.S.Q.T.L.C.[am]}$PEPTIDE1,PEPTIDE1,1:R3-7:R3$$$V2.0)	–	> 100000 nM	> 100000 nM
CSCC[C@H](NC(=O)[C@H](CC(C)C)NC(=O)[C@H](Cc1c[nH]c2ccccc12)NC(=O)[C@H](CCCN=C(N)N)NC(=O)[C@H](CCC(=O)O)NC(=O)[C@H](Cc1c[nH]c2ccccc12)NC(C)=O)C(=O)N[C@@H](CC(=O)O)C(=O)N[C@H]1CSSC[C@@H](C(=O)NCC(=O)N[C@@H](CCC(=O)O)C(=O)N[C@@H](CO)C(=O)N[C@@H](Cc2c[nH]cn2)C(=O)N[C@@H](CCC(N)=O)C(=O)N[C@@H](CCC(=O)O)C(N)=O)NC(=O)[C@H](CC(C)C)NC(=O)[C@H]([C@@H](C)O)NC(=O)[C@H](CC(=O)O)NC(=O)[C@H](CO)NC(=O)[C@H](CCCN=C(N)N)NC1=O (HELM PEPTIDE1{[ac].W.E.R.W.L.M.D.C.R.S.D.T.L.C.G.E.S.H.Q.E.[am]}$PEPTIDE1,PEPTIDE1,9:R3-15:R3$$$V2.0)	–	12100 nM	1300 nM
CC(C)C[C@H]1NC(=O)[C@H]([C@H](C)O)NC(=O)[C@H](CC(=O)O)NC(=O)[C@H](CO)NC(=O)[C@@H](CCCN=C(N)N)NC(=O)[C@H](N)CSSC[C@H](C(N)=O)NC1=O	–	> 100000 nM	> 100000 nM
